From ChEMBL document CHEMBL4811244, “Design and synthesis of 1H-pyrazolo[3,4-b]pyridines targeting mitogen-activated protein kinase kinase 4 (MKK4) - A promising target for liver regeneration” (Eur J Med Chem, 2021)

Assays:
[1] = molecular target: T1, Dual specificity mitogen-activated protein kinase kinase 7 (Homo sapiens) (UniProt O14733); assay: Binding affinity to wild-type human full length MKK7 (M1 to R419 residues) expressed in mammalian expression system assessed as residual binding level at 100 nM by Kinomescan method relative to control
T1 sequence (whole entry): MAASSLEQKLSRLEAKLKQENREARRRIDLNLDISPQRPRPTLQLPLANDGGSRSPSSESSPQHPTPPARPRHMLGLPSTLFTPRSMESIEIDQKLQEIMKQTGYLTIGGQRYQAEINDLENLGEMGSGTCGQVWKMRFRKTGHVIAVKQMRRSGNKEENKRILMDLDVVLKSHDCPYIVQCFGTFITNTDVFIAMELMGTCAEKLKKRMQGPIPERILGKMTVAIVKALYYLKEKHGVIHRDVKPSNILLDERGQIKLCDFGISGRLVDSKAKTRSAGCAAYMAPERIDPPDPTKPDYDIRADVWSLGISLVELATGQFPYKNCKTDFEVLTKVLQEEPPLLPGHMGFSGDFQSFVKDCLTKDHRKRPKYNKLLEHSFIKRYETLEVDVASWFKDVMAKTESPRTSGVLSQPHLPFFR

[2] = molecular target: Serine/threonine-protein kinase B-raf (Homo sapiens, UniProt P15056); assay: Binding affinity to wild-type human partial length BRAF (S429 to E741 residues) expressed in mammalian expression system by Kinomescan method
[3] = molecular target: Mitogen-activated protein kinase 8 (Homo sapiens, UniProt P45983); assay: Binding affinity to wild-type human full length JNK1 (M1 to Q384 residues) expressed in mammalian expression system by Kinomescan method
[4] = molecular target: T2, Mitogen-activated protein kinase kinase kinase kinase 5 (Homo sapiens, UniProt Q9Y4K4); assay: Binding affinity to wild-type human partial length MAP4K5 (M1 to P297 residues) expressed in bacterial expression system assessed as residual binding level at 100 nM by Kinomescan method relative to control
Target sequence in this assay (Q9Y4K4 whole entry, looked up, the tested form may be a part): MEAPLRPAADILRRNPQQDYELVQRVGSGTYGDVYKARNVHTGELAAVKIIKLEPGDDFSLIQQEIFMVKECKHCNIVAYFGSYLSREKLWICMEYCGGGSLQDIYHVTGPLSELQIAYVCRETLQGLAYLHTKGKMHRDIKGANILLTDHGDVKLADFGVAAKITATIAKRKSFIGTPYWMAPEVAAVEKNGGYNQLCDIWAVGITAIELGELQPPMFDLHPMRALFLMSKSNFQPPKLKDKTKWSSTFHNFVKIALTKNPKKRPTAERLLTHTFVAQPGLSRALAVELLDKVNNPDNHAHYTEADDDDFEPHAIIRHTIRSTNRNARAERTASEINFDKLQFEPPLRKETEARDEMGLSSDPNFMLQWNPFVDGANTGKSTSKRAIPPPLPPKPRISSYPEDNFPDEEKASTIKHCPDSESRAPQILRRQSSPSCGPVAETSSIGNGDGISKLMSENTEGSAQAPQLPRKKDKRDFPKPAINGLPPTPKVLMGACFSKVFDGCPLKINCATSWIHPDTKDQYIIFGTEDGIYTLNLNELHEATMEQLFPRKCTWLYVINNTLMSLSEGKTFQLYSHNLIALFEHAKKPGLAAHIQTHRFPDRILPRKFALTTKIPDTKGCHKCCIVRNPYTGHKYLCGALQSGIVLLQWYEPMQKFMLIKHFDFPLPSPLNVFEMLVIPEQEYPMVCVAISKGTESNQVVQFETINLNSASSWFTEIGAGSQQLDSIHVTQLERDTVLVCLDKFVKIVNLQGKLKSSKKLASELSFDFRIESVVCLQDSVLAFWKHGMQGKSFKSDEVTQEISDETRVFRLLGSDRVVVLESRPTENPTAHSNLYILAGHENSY

[5] = molecular target: T2, Mitogen-activated protein kinase kinase kinase kinase 5; assay: Binding affinity to wild-type human partial length MAP4K5 (M1 to P297 residues) expressed in bacterial expression system by Kinomescan method
Outline: (§1)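 Dissociation constants (Kd, nM) were determined by KINOMEscan competition-binding assay, in duplicate.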
Target sequence in this assay (Q9Y4K4 whole entry, the tested form may be a part): as the sequence (Q9Y4K4 whole entry, looked up, the tested form may be a part) above

[6] = molecular target: T3, Mitogen-activated protein kinase kinase kinase 20 (Homo sapiens, UniProt Q9NYL2); assay: Binding affinity to wild-type human partial length ZAK (M1 to L331 residues) expressed in bacterial expression system assessed as residual binding level at 100 nM by Kinomescan method relative to control
Target sequence in this assay (Q9NYL2 2-800 limits assumed): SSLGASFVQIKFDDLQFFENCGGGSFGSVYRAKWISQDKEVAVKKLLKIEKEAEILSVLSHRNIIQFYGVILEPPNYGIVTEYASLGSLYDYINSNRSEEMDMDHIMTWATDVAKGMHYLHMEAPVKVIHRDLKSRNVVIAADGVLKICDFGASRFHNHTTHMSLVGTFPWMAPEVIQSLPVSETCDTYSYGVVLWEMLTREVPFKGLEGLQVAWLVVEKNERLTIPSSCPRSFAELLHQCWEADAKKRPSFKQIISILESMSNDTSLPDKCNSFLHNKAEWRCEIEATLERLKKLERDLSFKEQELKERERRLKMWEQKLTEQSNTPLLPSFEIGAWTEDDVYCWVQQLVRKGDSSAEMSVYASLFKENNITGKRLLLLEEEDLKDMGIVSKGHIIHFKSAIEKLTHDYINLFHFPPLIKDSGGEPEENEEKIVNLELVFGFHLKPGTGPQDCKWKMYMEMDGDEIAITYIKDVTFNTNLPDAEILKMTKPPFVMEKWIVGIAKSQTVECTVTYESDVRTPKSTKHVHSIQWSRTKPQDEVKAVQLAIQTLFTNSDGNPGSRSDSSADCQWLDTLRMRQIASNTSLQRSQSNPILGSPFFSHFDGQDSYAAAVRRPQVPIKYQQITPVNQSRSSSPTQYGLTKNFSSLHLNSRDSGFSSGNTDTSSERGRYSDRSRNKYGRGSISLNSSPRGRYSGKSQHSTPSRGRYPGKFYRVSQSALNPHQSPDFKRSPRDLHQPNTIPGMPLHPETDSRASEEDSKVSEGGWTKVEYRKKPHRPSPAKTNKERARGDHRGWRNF

[7] = molecular target: T3, Mitogen-activated protein kinase kinase kinase 20; assay: Binding affinity to wild-type human partial length ZAK (M1 to L331 residues) expressed in bacterial expression system by Kinomescan method; outline: as §1
Target sequence in this assay (Q9NYL2 whole entry, the tested form may be a part): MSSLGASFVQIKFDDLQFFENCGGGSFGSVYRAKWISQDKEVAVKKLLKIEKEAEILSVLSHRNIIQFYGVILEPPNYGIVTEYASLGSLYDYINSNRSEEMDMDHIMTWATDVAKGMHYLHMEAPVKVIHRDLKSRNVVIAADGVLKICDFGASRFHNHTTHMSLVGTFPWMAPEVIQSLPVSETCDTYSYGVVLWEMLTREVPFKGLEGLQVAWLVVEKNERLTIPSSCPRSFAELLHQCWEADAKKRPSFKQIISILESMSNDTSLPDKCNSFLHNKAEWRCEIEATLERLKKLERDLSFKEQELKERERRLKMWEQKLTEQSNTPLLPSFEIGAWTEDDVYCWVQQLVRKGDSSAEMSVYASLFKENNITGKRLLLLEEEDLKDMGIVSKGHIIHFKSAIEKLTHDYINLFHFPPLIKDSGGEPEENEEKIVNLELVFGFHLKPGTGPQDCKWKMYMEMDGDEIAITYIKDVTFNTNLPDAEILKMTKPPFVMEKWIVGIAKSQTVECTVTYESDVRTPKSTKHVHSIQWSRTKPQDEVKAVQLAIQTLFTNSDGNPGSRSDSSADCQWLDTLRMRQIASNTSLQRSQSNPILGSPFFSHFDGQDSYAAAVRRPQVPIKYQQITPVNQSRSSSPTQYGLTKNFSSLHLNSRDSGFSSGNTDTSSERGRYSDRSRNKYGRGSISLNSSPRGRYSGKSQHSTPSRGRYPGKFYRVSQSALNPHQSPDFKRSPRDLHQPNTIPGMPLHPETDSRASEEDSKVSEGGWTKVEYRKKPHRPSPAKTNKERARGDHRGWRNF

[8] = molecular target: T4, Dual specificity mitogen-activated protein kinase kinase 7 (Homo sapiens, UniProt O14733); assay: Binding affinity to wild-type human full length MKK7 (M1 to R419 residues) expressed in mammalian expression system by Kinomescan method; outline: as §1
T4 sequence (O14733 whole entry): T1 sequence (whole entry)

Chain of Mitogen-activated protein kinase 8 (P45983 whole entry, the tested form may be a part): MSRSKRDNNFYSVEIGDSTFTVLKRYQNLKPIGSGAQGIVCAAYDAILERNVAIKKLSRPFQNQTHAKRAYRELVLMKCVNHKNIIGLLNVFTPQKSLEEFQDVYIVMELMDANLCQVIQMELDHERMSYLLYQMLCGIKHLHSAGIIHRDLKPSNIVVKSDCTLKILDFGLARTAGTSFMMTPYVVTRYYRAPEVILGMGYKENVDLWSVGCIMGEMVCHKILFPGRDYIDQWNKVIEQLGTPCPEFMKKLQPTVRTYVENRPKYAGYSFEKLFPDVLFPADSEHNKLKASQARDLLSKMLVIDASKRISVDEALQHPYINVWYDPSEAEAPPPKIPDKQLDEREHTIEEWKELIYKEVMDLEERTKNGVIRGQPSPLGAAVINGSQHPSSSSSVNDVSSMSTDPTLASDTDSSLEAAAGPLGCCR
Chain of Serine/threonine-protein kinase B-raf (P15056 whole entry, the tested form may be a part): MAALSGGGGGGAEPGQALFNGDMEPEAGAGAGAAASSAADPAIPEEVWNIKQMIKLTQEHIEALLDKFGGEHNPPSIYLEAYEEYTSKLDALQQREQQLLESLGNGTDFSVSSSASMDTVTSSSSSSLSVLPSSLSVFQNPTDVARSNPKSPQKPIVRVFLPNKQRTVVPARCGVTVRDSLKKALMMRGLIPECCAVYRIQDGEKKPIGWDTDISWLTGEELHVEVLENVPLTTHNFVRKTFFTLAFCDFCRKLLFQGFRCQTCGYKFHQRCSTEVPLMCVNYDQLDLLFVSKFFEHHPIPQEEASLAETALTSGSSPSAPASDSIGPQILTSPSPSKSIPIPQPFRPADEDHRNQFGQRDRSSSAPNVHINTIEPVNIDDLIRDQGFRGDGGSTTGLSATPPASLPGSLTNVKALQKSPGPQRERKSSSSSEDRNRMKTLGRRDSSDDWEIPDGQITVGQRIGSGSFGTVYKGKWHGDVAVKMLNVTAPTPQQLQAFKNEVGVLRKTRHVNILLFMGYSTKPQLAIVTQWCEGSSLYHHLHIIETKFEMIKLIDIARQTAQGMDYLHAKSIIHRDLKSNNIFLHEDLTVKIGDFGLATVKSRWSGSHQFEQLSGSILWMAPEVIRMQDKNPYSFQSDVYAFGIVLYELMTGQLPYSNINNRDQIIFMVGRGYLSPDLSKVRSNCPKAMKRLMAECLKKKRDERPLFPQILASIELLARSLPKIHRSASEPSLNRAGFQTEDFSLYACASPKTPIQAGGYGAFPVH

`Nc1ccc(-c2cnc3[nH]nc(C(=O)c4c(F)ccc(NS(=O)(=O)Cc5ccccc5)c4F)c3c2)cc1` gave an Activity [1] of 100%, a Kd [2] of 610 nM and a Kd [3] of 140 nM. The Activity [4] was 1.4%, the Kd [5] was 5.8 nM and the Activity [6] was 1.8%. For the same compound, the Kd [7] was 9.5 nM and the Kd [8] was 5000 nM.
